Test [1] has as its target T1, Cathepsin Z (Homo sapiens, UniProt Q9UBR2). Briefly: Inhibition of human cathepsin X expressed in Pichia pastoris assessed as residual activity using Abz-FEK(Dnp)-OH as substrate incubated for 30 to 45 mins by fluorescence assay.
In test [2] the test system is PC-3. The test is described as follows: Cytotoxicity against human PC-3 cells assessed as reduction in cell viability at 20 uM after 24 to 48 hrs by MTS assay. The test is classed as functional, cell-based. Conditions: time 24-48 hrs. The essentials: (§1)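 PC-3 cells seeded at 6.5×10^4 cells/mL in Advanced DMEM/F-12 with 10% FBS and exposed to compound at 10 or 20 µM for 24 h or 48 h. Means ± SD of three independent assays, each in triplicate.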
A general note: Tetrazolium assays rely on reduction of a dye to a coloured formazan, in cell work by metabolically active cells.

Test [3] concerns the target T1, Cathepsin Z. Briefly: Inhibition of human cathepsin X expressed in Pichia pastoris assessed as residual activity at 50 uM using Abz-FEK(Dnp)-OH as substrate incubated for 30 to 45 mins by fluorescence assay relative to control. Conditions: time 30-45 min. The essentials:
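Substrate was Abz-FEK(Dnp)-OH at 3.25 µM final, compound at 50 µM final. Fluorescence (ex 320/em 420 nm) was followed continuously for 30-45 min at 37 °C. Activity was taken from rates relative to no-compound velocity. Two experiments in duplicate.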

For test [4], the system named is PC-3. Briefly: Cytotoxicity against human PC-3 cells assessed as reduction in cell viability at 10 uM after 24 to 48 hrs by MTS assay. The conditions noted are these: time 24-48 hrs. The test is classed as functional, cell-based. The essentials:
as §1

For test [5], the system named is PC-3. Briefly: Antimigratory activity against human PC-3 cells at 20 uM up to 72 hrs by xCELLigence based RTCA analysis. The test is classed as functional, cell-based. The conditions noted are these: time hrs <=72. Summed up:
(§2)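 PC-3 cells grown in Advanced DMEM/F-12 (1:1) with 10% FBS, L-glutamine and penicillin/streptomycin. Fibronectin-coated (10 μg/mL) xCELLigence CIM plates held 2 × 10⁴ cells per well. Compound at 10 or 20 μM was added to complete medium (lower chamber) or serum-free medium (upper chamber), with 0.1% DMSO as control. Cell index was read every 15 min for 72 h. Migration was taken as the slope of the curve over a selected interval, normalized to DMSO-treated cells. Means ± SD, two independent assays in duplicate or triplicate.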

For test [6], the system named is PC-3. The test is described as follows: Antimigratory activity against human PC-3 cells at 10 uM up to 72 hrs by xCELLigence based RTCA analysis relative to control. It is filed as functional. Conditions: dose 20 µM; time hrs <=72; in the assay text read “at 20 uM” for “at 10 uM”. Summed up: as §2
The target of test [7] is T2, Cathepsin S (Homo sapiens, UniProt P25774). Briefly: Inhibition of human cathepsin S expressed in Pichia pastoris at 100 uM using Z-VVR-AMC as substrate by fluorescence assay relative to control. The essentials:
(§3)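 Cathepsin S expressed in P. pastoris, assayed in 100 mM phosphate buffer pH 6.5 containing 5 mM cysteine, 1.5 mM EDTA and 0.1% PEG 8000 after 5 min activation at 37 °C. Substrate was fluorogenic Z-VVR-AMC.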
Target sequence in this assay (P25774 115-331 limits assumed): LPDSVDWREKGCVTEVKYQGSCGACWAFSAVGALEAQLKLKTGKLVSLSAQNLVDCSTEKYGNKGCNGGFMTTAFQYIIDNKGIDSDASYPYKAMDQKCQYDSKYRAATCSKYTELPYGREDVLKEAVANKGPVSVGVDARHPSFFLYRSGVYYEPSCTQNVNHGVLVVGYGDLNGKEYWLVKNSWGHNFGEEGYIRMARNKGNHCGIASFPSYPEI

For test [8], the target named is Cathepsin B (Homo sapiens) (UniProt P07858). Briefly: Inhibition of human cathepsin B expressed in Escherichia coli at 100 uM using Abz-GIVRAK(Dnp)-OH as substrate by fluorescence assay relative to control. The essentials:
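Cathepsin B exopeptidase activity: recombinant enzyme from E. coli in 60 mM acetate buffer pH 5.0 with 5 mM cysteine, 1.5 mM EDTA and 0.1% PEG 8000, activated 5 min at 37 °C. Fluorogenic substrate Abz-GIVRAK(Dnp)-OH.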

Test [9] concerns the target Procathepsin L (Homo sapiens) (UniProt P07711). The test is described as follows: Inhibition of human cathepsin L expressed in Escherichia coli at 100 uM using Z-FR-AMC as substrate by fluorescence assay relative to control.
Test [10] deals with T2, Cathepsin S. The test is described as follows: Inhibition of human cathepsin S expressed in Pichia pastoris using Z-VVR-AMC as substrate by fluorescence assay. The essentials:
as §3
Target sequence in this assay (P25774 whole entry): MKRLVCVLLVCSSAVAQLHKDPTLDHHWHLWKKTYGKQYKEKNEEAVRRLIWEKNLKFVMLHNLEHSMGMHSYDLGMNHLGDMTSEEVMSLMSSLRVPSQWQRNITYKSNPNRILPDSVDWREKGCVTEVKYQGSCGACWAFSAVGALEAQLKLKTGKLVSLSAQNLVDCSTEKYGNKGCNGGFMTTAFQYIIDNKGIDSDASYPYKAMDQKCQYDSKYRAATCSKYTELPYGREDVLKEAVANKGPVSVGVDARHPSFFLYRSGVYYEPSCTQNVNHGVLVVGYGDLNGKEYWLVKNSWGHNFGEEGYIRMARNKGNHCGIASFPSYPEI

The text below walks through data of ChEMBL document CHEMBL4680241, “Structure-activity relationships of triazole-benzodioxine inhibitors of cathepsin X” (Eur J Med Chem, 2020).

SMILES strings stand for the structures. Active and inactive are the calls of the source. The rule behind the calls is not given here.

T1 sequence (Q9UBR2 whole entry): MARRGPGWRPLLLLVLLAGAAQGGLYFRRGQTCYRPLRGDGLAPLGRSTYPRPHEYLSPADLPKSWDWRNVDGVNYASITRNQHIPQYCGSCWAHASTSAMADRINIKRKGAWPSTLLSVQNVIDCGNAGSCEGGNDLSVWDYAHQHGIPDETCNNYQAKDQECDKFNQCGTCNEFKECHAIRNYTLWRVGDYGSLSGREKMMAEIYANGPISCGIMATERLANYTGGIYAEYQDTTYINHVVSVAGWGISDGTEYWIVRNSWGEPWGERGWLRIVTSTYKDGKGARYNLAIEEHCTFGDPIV
Sequence of Procathepsin L (Homo sapiens) (P07711 114-333 limits assumed): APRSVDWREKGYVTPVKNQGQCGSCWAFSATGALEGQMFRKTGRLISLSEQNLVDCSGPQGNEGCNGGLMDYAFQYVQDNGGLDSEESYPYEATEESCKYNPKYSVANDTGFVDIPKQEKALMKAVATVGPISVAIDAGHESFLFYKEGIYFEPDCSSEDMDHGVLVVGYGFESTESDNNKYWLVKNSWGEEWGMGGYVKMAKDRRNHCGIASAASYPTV

By IC50 is commonly meant the concentration needed to halve the response being measured. For `N#Cc1ccc(-n2cnnc2SCC(=O)c2ccc3c(c2)OCCO3)cc1`, the IC50 on Cathepsin Z [1] was 12.4 µM. In addition, in the test on PC-3 [2], the result was Active. At Cathepsin Z [3], the Activity was 20%. The outcome in the test with PC-3 [4] was inactive. As for `CC(C)n1cnnc1SCC(=O)c1ccc2c(c1)OCO2`, at Cathepsin Z [3], the Activity turned out to be 24%. Same read-out and setting: then `CC(C)n1cnnc1SCC(=O)C(C)(C)C`, with 80%.

Consider `Cc1n[nH]c(SCC(=O)c2ccc3c(c2)OCCO3)n1`, for which, on Cathepsin Z [3], the Activity stood at 28%. As for `O=C(CSc1ccccc1)c1ccc2c(c1)OCCO2`, on Cathepsin Z [3], the Activity turned out to be 48%. Still for that read-out and setting: in the case of `CC(C)n1cnnc1SCC(N)c1ccc2c(c1)OCCO2` (configuration not stated) it was 90%. With `COc1ccccc1C(=O)CSc1nncn1C(C)C`, the Activity on Cathepsin Z [3] was determined as 49%. The same measure, in the same setting: in the case of `CC(C)n1cnnc1SCC(=O)c1ccc(OCC#N)cc1` it was 69%; in that of `CC(C)n1cnnc1SCC(=O)c1ccc(N(C)C)cc1`, 41%. As to `CC(C)n1cnnc1SCC(=O)c1cccc([N+](=O)[O-])c1`, the Activity on Cathepsin Z [3] came to 100%. On the same count and under the same terms, in the case of `Cn1nnnc1SCC(=O)c1ccc2c(c1)OCCO2` it was 36%; in that of `CO/N=C(\CSc1nncn1C(C)C)c1ccc2c(c1)OCCO2`, 90%; in that of `O=C(COc1nnc[nH]1)c1ccc2c(c1)OCCO2`, 71%. Regarding `CC(C)n1cnnc1SCC(O)c1ccc2c(c1)OCCO2` (configuration not stated), the Activity at Cathepsin Z [3] is 98%.

`CC(C)n1cnnc1SCC(=O)c1ccc(O)cc1`: the Activity on Cathepsin Z [3] was 73%. For the compound `O=C(CSc1ncc[nH]1)c1ccc2c(c1)OCCO2`, on Cathepsin Z [1], the IC50 amounted to 13.6 µM. Also, the result in the test on PC-3 [2] was inactive. Also, the Activity on Cathepsin Z [3] came out at 17%. Turning to `CN(C)c1ccc(-n2cnnc2SCC(=O)c2ccc3c(c2)OCCO3)cc1`, the Activity at Cathepsin Z [3] amounted to 55%. With `O=C(CSc1nc(-c2ccncc2)n[nH]1)c1ccc2c(c1)OCCO2`, the Activity on Cathepsin Z [3] was 33%. For `CC(C)n1cnnc1SCC(=O)c1c[nH]c2ccccc12`, the Activity at Cathepsin Z [3] was determined as 27%. Regarding `CCn1cnnc1SCC(=O)c1ccc2c(c1)OCCO2`, the Activity at Cathepsin Z [3] is 24%. On to `Cn1cnnc1SCC(=O)c1ccc2c(c1)OCCO2`, for which the result in the test on PC-3 [5] and in the test on PC-3 [2] was inactive. Moreover, the IC50 at Cathepsin Z [1] came out at 11.8 µM. In addition, the Activity on Cathepsin Z [3] was found to be 17%.

Regarding `CC(C)n1cnnc1SCC(=O)c1ccc(OCC(=O)O)cc1`, the Activity on Cathepsin Z [3] was 85%.

`Cn1ccnc1SCC(=O)c1ccc2c(c1)OCCO2`: on Cathepsin Z [1], the IC50 is 9.54 µM. Further, the result in the test with PC-3 [2] and in the test with PC-3 [4] was inactive. For the same compound, the Activity on Cathepsin Z [3] stood at 15%. Regarding `O=C(CSc1cccs1)c1ccc2c(c1)OCCO2`, the Activity at Cathepsin Z [3] turned out to be 39%. For the compound `O=C(CSc1nncn1-c1cccnc1)c1ccc2c(c1)OCCO2`, on Cathepsin Z [3], the Activity turned out to be 22%.

Regarding `CC(C)n1cnnc1SCC(=O)c1ccc(C#N)cc1`, the Activity on Cathepsin Z [3] is 92%. As to `O=C(CSc1nc(-c2ccccc2)n[nH]1)c1ccc2c(c1)OCCO2`, the Activity on Cathepsin Z [3] is 37%. For `CCOC(=O)COc1ccc(C(=O)CSc2nncn2C(C)C)cc1`, on Cathepsin Z [3], the Activity stood at 60%.

Regarding `Cc1[nH]c2ccccc2c1C(=O)CSc1nncn1C(C)C`, the Activity on Cathepsin Z [3] is 62%.

On to `CC(C)Oc1ccc(C(=O)CSc2nncn2C(C)C)cc1`, for which, at Cathepsin Z [3], the Activity turned out to be 63%. For the compound `COc1ccc(C(=O)CSc2nncn2C(C)C)cc1`, the Activity on Cathepsin Z [3] turned out to be 66%. In general, inhibition refers to the change of the read-out against control, counted positive when it falls. A high value points to a strong effect. Turning to `N#CCn1ccnc1SCC(=O)c1ccc2c(c1)OCCO2`, the results for the Activity with PC-3 [6] and on Cathepsin Z [3] were 21% and 12%, respectively. The inhibition (at Cathepsin S [7]; in test [8]; in test [9]) was 30% in each case. For the same compound, the half-maximal inhibitory concentration (IC50) at Cathepsin Z [1] worked out at 7.13 µM; at Cathepsin S [10] it was 241 µM. For the same compound, the result in the test with PC-3 [2] was inactive.

`CC(C)n1cnnc1SCC(=O)c1ccc(Br)cc1`: at Cathepsin Z [3], the Activity is 77%.

Take `Cc1ccc(C(=O)CSc2nncn2C(C)C)cc1`: the Activity on Cathepsin Z [3] turned out to be 75%. Consider `CC(C)n1cnnc1SCC(=O)c1ccccc1`, for which the Activity on Cathepsin Z [3] came out at 100%.

For `CC(C)n1cnnc1SCC(=O)c1ccc2c(c1)OCCO2`, the IC50 on Cathepsin Z [1] is 11.5 µM. In the test with PC-3 [2], the result was inactive. For the same compound, the Activity at Cathepsin Z [3] was found to be 15%.

Consider `O=C(CSc1nc(C2CCCCC2)n[nH]1)c1ccc2c(c1)OCCO2`, for which the Activity at Cathepsin Z [3] worked out at 30%. In the case of `NC(=O)c1ccc(-n2cnnc2SCC(=O)c2ccc3c(c2)OCCO3)cc1`, at Cathepsin Z [3], the Activity worked out at 35%. Turning to `O=C(CSc1nc(C2CCCCC2)nn1C(=O)C1CCCCC1)c1ccc2c(c1)OCCO2`, on Cathepsin Z [3], the Activity is 43%.

`COc1cccc(C(=O)CSc2nncn2C(C)C)c1`: the Activity at Cathepsin Z [3] came out at 73%. For the compound `O=C(CSc1nnc[nH]1)c1ccc2c(c1)OCCO2`, the Activity on Cathepsin Z [3] is 23%. For the compound `O=C(CSc1nccs1)c1ccc2c(c1)OCCO2`, the Activity at Cathepsin Z [3] came out at 22%.
